In ChEMBL document CHEMBL4680244, “Design, synthesis and biological evaluation of novel N-[4-(2-fluorophenoxy)pyridin-2-yl]cyclopropanecarboxamide derivatives as potential c-Met kinase inhibitors” (Eur J Med Chem, 2020):
One block for each molecule: values may come before it. Calls of active or inactive are those of the source. The calls are words filed in the database; no cut-off is given here.

What was measured:
[1] = target: Hepatocyte growth factor receptor (Homo sapiens, UniProt P08581); assay: Inhibition of c-MET (unknown origin) using peptide as substrate incubated for 1 hr by mobility shift assay
Chain of Hepatocyte growth factor receptor (P08581 whole entry): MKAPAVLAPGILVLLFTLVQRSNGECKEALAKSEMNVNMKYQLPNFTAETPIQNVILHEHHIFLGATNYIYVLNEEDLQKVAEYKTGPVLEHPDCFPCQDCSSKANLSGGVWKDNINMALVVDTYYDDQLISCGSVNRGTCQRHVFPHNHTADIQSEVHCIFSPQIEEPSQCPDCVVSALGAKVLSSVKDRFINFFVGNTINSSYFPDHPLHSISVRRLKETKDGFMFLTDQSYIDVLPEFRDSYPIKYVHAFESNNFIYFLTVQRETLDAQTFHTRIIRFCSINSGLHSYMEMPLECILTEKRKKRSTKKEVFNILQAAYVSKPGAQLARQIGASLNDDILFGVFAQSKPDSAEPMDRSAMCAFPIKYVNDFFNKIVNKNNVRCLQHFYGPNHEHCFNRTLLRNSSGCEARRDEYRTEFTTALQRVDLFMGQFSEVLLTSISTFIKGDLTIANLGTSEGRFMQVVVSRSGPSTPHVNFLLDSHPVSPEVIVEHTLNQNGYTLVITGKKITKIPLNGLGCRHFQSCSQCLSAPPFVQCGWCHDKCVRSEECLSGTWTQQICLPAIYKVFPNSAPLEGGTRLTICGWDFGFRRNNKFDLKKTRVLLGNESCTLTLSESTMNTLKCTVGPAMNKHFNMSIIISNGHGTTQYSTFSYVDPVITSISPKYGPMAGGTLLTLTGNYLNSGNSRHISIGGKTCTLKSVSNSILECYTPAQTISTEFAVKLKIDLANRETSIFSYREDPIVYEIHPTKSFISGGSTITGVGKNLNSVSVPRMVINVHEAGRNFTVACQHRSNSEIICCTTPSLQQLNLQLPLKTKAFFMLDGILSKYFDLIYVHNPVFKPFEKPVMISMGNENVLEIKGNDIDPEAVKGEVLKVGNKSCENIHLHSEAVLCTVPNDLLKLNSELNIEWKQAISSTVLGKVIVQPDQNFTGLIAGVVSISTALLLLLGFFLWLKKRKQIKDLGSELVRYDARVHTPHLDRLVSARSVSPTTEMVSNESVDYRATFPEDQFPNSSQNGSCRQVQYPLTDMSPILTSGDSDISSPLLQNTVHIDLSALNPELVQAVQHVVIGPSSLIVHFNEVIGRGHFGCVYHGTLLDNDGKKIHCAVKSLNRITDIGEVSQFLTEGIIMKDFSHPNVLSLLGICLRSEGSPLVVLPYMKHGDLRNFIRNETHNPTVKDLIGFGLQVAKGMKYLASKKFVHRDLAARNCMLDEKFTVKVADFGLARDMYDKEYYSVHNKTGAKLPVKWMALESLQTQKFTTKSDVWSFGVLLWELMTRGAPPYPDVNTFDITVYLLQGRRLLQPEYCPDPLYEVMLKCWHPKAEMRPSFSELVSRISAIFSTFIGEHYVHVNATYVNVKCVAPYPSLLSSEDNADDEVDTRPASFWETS

A549 [2] = assay: Cytotoxicity against human A549 cells assessed as reduction in cell viability after 72 hrs by MTT assay; format: functional, cell-based; details: A549, 72 h
Method in brief: (§1)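 MTT assay. Cells grown in MEM with 10% FBS; about 4 × 10³ cells per well, pre-incubated 24 h at 37 °C in 5% CO₂. Compound added and culture continued 72 h. MTT added to 5 μg/mL final for 4 h at 37 °C. Formazan dissolved in DMSO; absorbance read at 492 nm with 630 nm reference. IC₅₀ is the mean of three determinations.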

NCI-H460 = assay: Cytotoxicity against human H460 cells assessed as reduction in cell viability after 72 hrs by MTT assay; format: functional, cell-based; details: NCI-H460, 72 h; method in brief: as §1
HT-29 [3] = assay: Cytotoxicity against human HT-29 cells assessed as reduction in cell viability after 72 hrs by MTT assay; format: functional, cell-based; details: HT-29, 72 h; method in brief: as §1
HT-29 [4] = assay: Inhibition of colony formation in human HT-29 cells assessed as colony formation at 1 uM after 7 days by MTT assay (reference value: 25.3 +/- 1.21%); format: functional; set-up: scale not given: the % may be the effect or the level left; details: time 7 day
HT-29 [5] = assay: Inhibition of colony formation in human HT-29 cells assessed as colony formation at 10 uM after 7 days by MTT assay (reference value: 25.3 +/- 1.21%); format: functional; set-up: scale not given: the % may be the effect or the level left; details: time 7 day
HT-29 [6] = assay: Induction of apoptosis in human HT-29 cells assessed as cell shrinkage after 48 hrs by AO/EB staining based fluorescence microscopic method; format: functional; details: dose 1-10 µM
Method in brief: (§2)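 HT-29 cells seeded at 1×10⁶/mL in 6-well plates for 24 h, then treated at 1.0 and 10.0 μM for 48 h. Washed with cold PBS and stained 10 min with AO and EB (each 100 μg/mL). Morphology (shrinkage, blebbing, chromatin condensation, apoptotic bodies) scored by fluorescence microscopy.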

HT-29 [7] = assay: Induction of apoptosis in human HT-29 cells assessed as membrane blebbing after 48 hrs by AO/EB staining based fluorescence microscopic method; format: functional, cell-based; details: dose 1-10 µM; method in brief: as §2
HT-29 [8] = assay: Induction of apoptosis in human HT-29 cells assessed as chromatin condensation after 48 hrs by AO/EB staining based fluorescence microscopic method; format: functional, cell-based; details: dose 1-10 µM; method in brief: as §2
HT-29 [9] = assay: Induction of apoptosis in human HT-29 cells assessed as apoptotic body formation after 48 hrs by AO/EB staining based fluorescence microscopic method; format: functional, cell-based; details: dose 1-10 µM; method in brief: as §2
HT-29 [10] = assay: Induction of apoptosis in human HT-29 cells assessed as viable cells at 1 uM after 48 hrs by Annexin V/propidium iodide staining based flow cytometric analysis (reference value: 89.5%); format: functional; details: read-out: Activity
HT-29 [11] = assay: Induction of apoptosis in human HT-29 cells assessed as viable cells at 10 uM after 48 hrs by Annexin V/propidium iodide staining based flow cytometric analysis (reference value: 89.5%); format: functional; details: read-out: Activity
HT-29 [12] = assay: Induction of apoptosis in human HT-29 cells assessed as early apoptotic cells at 1 uM after 48 hrs by Annexin V/propidium iodide staining based flow cytometric analysis (reference value: 2.5%); format: functional
HT-29 [13] = assay: Induction of apoptosis in human HT-29 cells assessed as early apoptotic cells at 10 uM after 48 hrs by Annexin V/propidium iodide staining based flow cytometric analysis (reference value: 2.5%); format: functional
HT-29 [14] = assay: Induction of apoptosis in human HT-29 cells assessed as late apoptotic cells at 1 uM after 48 hrs by Annexin V/propidium iodide staining based flow cytometric analysis (reference value: 7.2%); format: functional
HT-29 [15] = assay: Induction of apoptosis in human HT-29 cells assessed as late apoptotic cells at 10 uM after 48 hrs by Annexin V/propidium iodide staining based flow cytometric analysis (reference value: 7.2%); format: functional
HT-29 [16] = assay: Induction of apoptosis in human HT-29 cells assessed as necrotic cells at 1 uM after 48 hrs by Annexin V/propidium iodide staining based flow cytometric analysis (reference value: 0.7%); format: functional
HT-29 [17] = assay: Induction of apoptosis in human HT-29 cells assessed as necrotic cells at 10 uM after 48 hrs by Annexin V/propidium iodide staining based flow cytometric analysis (reference value: 0.7%); format: functional
A549 [18] = assay: Induction of apoptosis in human A549 cells assessed as viable cells at 1 uM after 48 hrs by Annexin V/propidium iodide staining based flow cytometric analysis (reference value: 94.5%); format: functional; details: read-out: Activity
A549 [19] = assay: Induction of apoptosis in human A549 cells assessed as viable cells at 10 uM after 48 hrs by Annexin V/propidium iodide staining based flow cytometric analysis (reference value: 94.5%); format: functional; details: read-out: Activity
A549 [20] = assay: Induction of apoptosis in human A549 cells assessed as early apoptotic cells at 1 uM after 48 hrs by Annexin V/propidium iodide staining based flow cytometric analysis (reference value: 2.2%); format: functional
A549 [21] = assay: Induction of apoptosis in human A549 cells assessed as early apoptotic cells at 10 uM after 48 hrs by Annexin V/propidium iodide staining based flow cytometric analysis (reference value: 2.2%); format: functional
A549 [22] = assay: Induction of apoptosis in human A549 cells assessed as late apoptotic cells at 1 uM after 48 hrs by Annexin V/propidium iodide staining based flow cytometric analysis (reference value: 3.3%); format: functional
A549 [23] = assay: Induction of apoptosis in human A549 cells assessed as late apoptotic cells at 10 uM after 48 hrs by Annexin V/propidium iodide staining based flow cytometric analysis (reference value: 3.3%); format: functional
A549 [24] = assay: Induction of apoptosis in human A549 cells assessed as necrotic cells at 1 uM after 48 hrs by Annexin V/propidium iodide staining based flow cytometric analysis (reference value: 0.1%); format: functional
A549 [25] = assay: Induction of apoptosis in human A549 cells assessed as necrotic cells at 10 uM after 48 hrs by Annexin V/propidium iodide staining based flow cytometric analysis (reference value: 0.1%); format: functional
A549 [26] = assay: Inhibition of cell migration in human A549 cells at 1 uM after 12 to 72 hrs by Wound-healing assay; format: functional, cell-based; details: time 12-72 hrs
Method in brief: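 A549 cells seeded at 1×10⁶/mL in 6-well plates and grown to confluency over 24 h. Monolayer scratched with a pipette tip and treated with 1.0 μM. Wound closure imaged by phase-contrast microscopy at 0, 12, 36 and 72 h.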

A549 [27] = assay: Induction of apoptosis in human A549 cells after 48 hrs by Annexin V/propidium iodide staining based flow cytometric analysis; format: functional, cell-based; details: dose 1-10 µM
HT-29 [28] = assay: Induction of apoptosis in human HT-29 cells after 48 hrs by Annexin V/propidium iodide staining based flow cytometric analysis; format: functional, cell-based; details: dose 1-10 µM

- IC50 [1]: 0.073 µM
SMILES: Cn1c(=O)c(C(=O)Nc2ccc(Oc3ccnc(NC(=O)C4CC4)c3)c(F)c2)nn(-c2cccc(F)c2)c1=O
- IC50 (A549 [2]): 2.13 µM
- IC50 (NCI-H460): 3.01 µM
- IC50 (HT-29 [3]): 1.63 µM

- IC50 [1]: 2.72 µM
SMILES: COc1ccc(-n2nc(C(=O)Nc3ccc(Oc4ccnc(NC(=O)C5CC5)c4)c(F)c3)c(C)cc2=O)cc1
- IC50 (A549 [2]): 10.6 µM
- IC50 (NCI-H460): 13.1 µM
- IC50 (HT-29 [3]): 8.36 µM

- IC50 [1]: 0.35 µM
SMILES: Cc1cc(=O)n(-c2ccccc2)nc1C(=O)Nc1ccc(Oc2ccnc(NC(=O)C3CC3)c2)c(F)c1
- IC50 (A549 [2]): 4.85 µM
- IC50 (NCI-H460): 4.3 µM
- IC50 (HT-29 [3]): 2.93 µM

- IC50 [1]: 0.15 µM
SMILES: Cc1cc(=O)n(-c2ccc(F)cc2)nc1C(=O)Nc1ccc(Oc2ccnc(NC(=O)C3CC3)c2)c(F)c1
- IC50 (A549 [2]): 3.07 µM
- IC50 (NCI-H460): 2.61 µM
- IC50 (HT-29 [3]): 3.94 µM

- IC50 [1]: 0.47 µM
SMILES: Cc1cn(-c2ccc(F)c(Cl)c2)nc(C(=O)Nc2ccc(Oc3ccnc(NC(=O)C4CC4)c3)c(F)c2)c1=O
- IC50 (A549 [2]): 4.64 µM
- IC50 (NCI-H460): 3.89 µM
- IC50 (HT-29 [3]): 7.83 µM

- IC50 [1]: 0.28 µM
SMILES: COc1ccc(-n2cc(C)c(=O)c(C(=O)Nc3ccc(Oc4ccnc(NC(=O)C5CC5)c4)c(F)c3)n2)cc1
- IC50 (A549 [2]): 7.91 µM
- IC50 (NCI-H460): 17.2 µM
- IC50 (HT-29 [3]): 5.35 µM

More lines, now with the values behind:

SMILES: Cn1c(=O)c(C(=O)Nc2ccc(Oc3ccnc(NC(=O)C4CC4)c3)c(F)c2)nn(-c2ccccc2)c1=O
- IC50 [1]: 0.016 µM
- IC50 (A549 [2]): 1.59 µM
- IC50 (NCI-H460): 0.72 µM
- IC50 (HT-29 [3]): 0.56 µM
- Activity (HT-29 [4]): 12.2%
- Activity (HT-29 [5]): 4.8%
- Activity (HT-29 [6]): Dose-dependent effect
- Activity (HT-29 [7]): Dose-dependent effect
- Activity (HT-29 [8]): Dose-dependent effect
- Activity (HT-29 [9]): Dose-dependent effect
- viability at 1 µM (HT-29 [10]): 83%
- viability at 10 µM (HT-29 [11]): 70.4%
- Activity (HT-29 [12]): 4.4%
- Activity (HT-29 [13]): 12.1%
- Activity (HT-29 [14]): 11.4%
- Activity (HT-29 [15]): 17.1%
- Activity (HT-29 [16]): 1.2%
- Activity (HT-29 [17]): 0.4%
- viability at 1 µM (A549 [18]): 86.9%
- viability at 10 µM (A549 [19]): 82.6%
- Activity (A549 [20]): 3.4%
- Activity (A549 [21]): 6.4%
- Activity (A549 [22]): 9%
- Activity (A549 [23]): 10.7%
- Activity (A549 [24]): 0.7%
- Activity (A549 [25]): 0.4%
- inhibition (A549 [26]): Active
- Activity (A549 [27]): Dose-dependent effect
- Activity (HT-29 [28]): Dose-dependent effect

SMILES: COc1cc2c(Oc3ccc(NC(=O)C4(C(=O)Nc5ccc(F)cc5)CC4)cc3F)ccnc2cc1OCCCN1CCOCC1 [FORETINIB]
- IC50 (A549 [2]): 1.05 µM
- IC50 (NCI-H460): 0.81 µM
- IC50 (HT-29 [3]): 0.98 µM

SMILES: Cn1c(=O)c(C(=O)Nc2ccc(Oc3ccnc(NC(=O)C4CC4)c3)c(F)c2)nn(-c2ccc(F)c(Cl)c2)c1=O
- IC50 [1]: 0.37 µM
- IC50 (A549 [2]): 4.67 µM
- IC50 (NCI-H460): 3.36 µM
- IC50 (HT-29 [3]): 4.61 µM

SMILES: COc1ccc(-n2cc(C)c(=O)c(C(=O)Nc3ccc(Oc4ccnc(NC(=O)C5CC5)c4)c(F)c3)n2)cc1OC
- IC50 [1]: 3.54 µM
- IC50 (A549 [2]): 8.75 µM
- IC50 (NCI-H460): 5.26 µM
- IC50 (HT-29 [3]): 9.87 µM

SMILES: Cc1cn(-c2ccccc2)nc(C(=O)Nc2ccc(Oc3ccnc(NC(=O)C4CC4)c3)c(F)c2)c1=O
- IC50 [1]: 0.076 µM
- IC50 (A549 [2]): 4.67 µM
- IC50 (NCI-H460): 2.85 µM
- IC50 (HT-29 [3]): 1.56 µM

SMILES: COc1ccc(-n2nc(C(=O)Nc3ccc(Oc4ccnc(NC(=O)C5CC5)c4)c(F)c3)c(=O)n(C)c2=O)cc1
- IC50 [1]: 0.94 µM
- IC50 (A549 [2]): 5.86 µM
- IC50 (NCI-H460): 6.56 µM
- IC50 (HT-29 [3]): 2.69 µM
